Reference: paper PMC7115615 (European Journal of Medicinal Chemistry, 2013)
Read-outs that look alike come from different tables or passages of the source.

Columns and labels:
[1] = tested on: panel of approximately sixty human tumor cell lines; assay: NCI one-dose primary anticancer assay; assay type: cell-based; details: for anticancer activity in words / number of cell lines against which the compound was effective: 1 dose 10 μM; for activity at 10 µM: Homo sapiens, 60 cell, 48 h
In short: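 NCI DTP single-dose screen on approximately sixty human tumor cell lines from nine cancer types. Test compound added at 10⁻⁵ M and cultures incubated 48 h. End point by sulforhodamine B protein staining, read spectrophotometrically. Result expressed as percent growth of treated cells relative to untreated control cells.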

[2] = tested on: SARS CoV Urbani; assay: microbe, parasite or virus in culture; assay type: cell-based, SARS coronavirus; details: for EC50: Severe acute respiratory syndrome coronavirus
[3] = tested on: Ovarian cancer cell lines; assay: NCI five-dose anticancer assay; assay type: cell-based, human; details: 48 h; for GI50: Homo sapiens; for TGI: Ovarian cancer subpanel average, five concentrations
In short: (§1)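 Approximately sixty human tumor cell lines from nine cancer types, tested by the NCI DTP protocol. Test compound given at five 10-fold dilutions (100, 10, 1, 0.1, 0.01 μM) with 48 h continuous exposure. SRB protein staining read spectrophotometrically at time zero, in untreated control and in treated wells. […] MG_MID averages each parameter over all cell lines.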

[4] = tested on: Renal cancer cell lines; assay: NCI five-dose anticancer assay; assay type: cell-based, human; details: 48 h; for GI50: Homo sapiens; for TGI: Renal cancer subpanel average, five concentrations
In short: as §1

[5] = tested on: Leukemia subpanel tumor cell lines; assay: NCI five-dose anticancer assay; assay type: cell-based, human; details: for GI50: Homo sapiens; for TGI: Leukemia subpanel average, five concentrations
In short: as §1

[6] = tested on: Melanoma cell lines; assay: NCI five-dose anticancer assay; assay type: cell-based, human; details: 48 h; for GI50: Homo sapiens; for TGI: Melanoma subpanel average, five concentrations
In short: as §1

[7] = tested on: CNS cancer cell lines; assay: NCI five-dose anticancer assay; assay type: cell-based, human; details: 48 h; for TGI: CNS cancer subpanel average, five concentrations; for GI50: Homo sapiens
In short: as §1

[8] = tested on: panel of approximately sixty tumor cell lines; assay: NCI five-dose anticancer assay; assay type: cell-based; details: Homo sapiens, read-out: GI50 MG_MID
In short: as §1

[9] = tested on: Colon cancer cell lines; assay: NCI five-dose anticancer assay; assay type: cell-based, human; details: 48 h; for TGI: Colon cancer subpanel average, five concentrations; for GI50: Homo sapiens
In short: as §1

[10] = tested on: Breast cancer cell lines; assay: NCI five-dose anticancer assay; assay type: cell-based, human; details: 48 h; for TGI: Breast cancer subpanel average, five concentrations
In short: as §1

[11] = tested on: NSC lung cancer cell lines; assay: NCI five-dose anticancer assay; assay type: cell-based, human; details: 48 h; for GI50: Homo sapiens; for TGI: NSC lung cancer subpanel average, five concentrations
In short: as §1

[12] = tested on: Prostate cancer cell lines; assay: NCI five-dose anticancer assay; assay type: cell-based; details: Homo sapiens, 48 h
In short: as §1

[13] = tested on: HS 578T; assay: NCI five-dose anticancer assay; assay type: cell-based, human; details: Breast cancer, 48 h
In short: as §1

[14] = tested on: MOLT-4; assay: NCI five-dose anticancer assay; assay type: cell-based, human; details: MOLT-4, Leukemia; 48 h
In short: as §1

[15] = tested on: Flu A (H1N1) California/07/2009; assay: Primary antiviral assay; assay type: cell-based
[16] = tested on: uninfected cells
[17] = tested on: respiratory viruses panel (Flu A (H1N1), Flu A (H3N2), Flu A (H5N1), Flu B, SARS CoV); assay type: cell-based
[18] = tested on: Flu A (H5N1) Duck/MN/1525/81; assay type: cell-based
[19] = tested on: Flu B Florida/4/2006; assay: Primary antiviral assay; assay type: cell-based
[20] = tested on: Flu A (H3N2) Perth/16/2009; assay: Primary antiviral assay; assay type: cell-based
[21] = tested on: four strains of influenza virus; assay: Primary antiviral assay, influenza strains taken together; assay type: cell-based
[22] = in vitro
[23] = 50% effective (virus-inhibitory) concentration

COc1ccc(C2CC(c3ccccc3)=NN2C(=O)/C=C2\SC(=O)NC2=O)cc1 (centres unmarked) [4a, 5-{2-[5-(4-Methoxyphenyl)-3-phenyl-4,5-dihydropyrazol-1-yl]-2-oxoethylidene}-thiazolidine-2,4-dione]
anticancer activity in words [1]: moderately effective against few cell lines | activity at 10 µM ([1]; read-out: Mean growth %): 96.6% | activity at 10 µM ([1]; read-out: Range of growth %): 39.1 to 147%

COc1ccc(NC(=O)CN2C(=O)SC(N3N=C(c4ccc5ccccc5c4)CC3c3ccc(Cl)cc3)C2=O)cc1 (centres unmarked) [2c, 2-{5-[5-(4-Chlorophenyl)-3-naphthalen-2-yl-4,5-dihydropyrazol-1-yl]-2,4-dioxothiazolidin-3-yl}-N-(4-methoxyphenyl)-acetamide]
SI [2]: 0 | EC50 [2]: > 342 µM

COc1ccc(C2=NN(C(=O)/C=C3\SC(=O)NC3=O)C(c3ccccc3O)C2)cc1 (centres unmarked) [4d, 5-{2-[5-(2-Hydroxyphenyl)-3-(4-methoxyphenyl)-4,5-dihydropyrazol-1-yl]-2-oxoethylidene}-thiazolidine-2,4-dione]
GI50 [3]: 11.4 µM | TGI [3]: 79.20 µM | GI50 [4]: 8.13 µM | TGI [4]: 44.04 µM | GI50 ([5]; 48 h): 3.28 µM | GI50 ([5]; read-out: GI50 values range): 2.12 to 4.58 µM | TGI ([5]; 48 h): 25.31 µM | GI50 [6]: 8.07 µM | TGI [6]: 28.21 µM | TGI [7]: 24.10 µM | GI50 [7]: 7.57 µM | number of cell lines against which the compound was effective [1]: 12 cell lines | activity at 10 µM ([1]; read-out: Mean growth %): 60.1% | activity at 10 µM ([1]; read-out: Range of growth %): -27.3 to 160% | GI50 [8]: 7.02 µM | TGI [9]: 21.01 µM | GI50 [9]: 5.73 µM | TGI [10]: 47.30 µM | GI50 ([10]; Homo sapiens): 6.5 µM | GI50 [11]: 7.91 µM | TGI [11]: 42.06 µM

CC(=O)N1CCN(CN2C(=O)SC(N3N=C(c4ccc5ccccc5c4)CC3c3ccc(Cl)cc3)C2=O)CC1 (centres unmarked) [3f, 3-(4-Acetylpiperazin-1-ylmethyl)-5-[5-(4-chlorophenyl)-3-naphthalen-2-yl-4,5-dihydropyrazol-1-yl]-thiazolidine-2,4-dione]
anticancer activity in words [1]: did not show any activity | activity at 10 µM ([1]; read-out: Mean growth %): 102% | activity at 10 µM ([1]; read-out: Range of growth %): 76.4 to 131%

COc1ccc(C2CC(c3ccc4ccccc4c3)=NN2C2SC(=O)N(CN3CCN(C(C)=O)CC3)C2=O)cc1 (centres unmarked) [3c, 3-(4-Acetylpiperazin-1-ylmethyl)-5-[5-(4-methoxyphenyl)-3-naphthalen-2-yl-4,5-dihydro-pyrazol-1-yl]-thiazolidine-2,4-dione]
activity at 10 µM ([1]; read-out: Mean growth %): 101% | activity at 10 µM ([1]; read-out: Range of growth %): 82.2 to 126%

COc1ccc(C2CC(c3ccc4ccccc4c3)=NN2C2SC(=O)N(CN3CCCCC3)C2=O)cc1 (centres unmarked) [3a, 5-[5-(4-Methoxyphenyl)-3-naphthalen-2-yl-4,5-dihydropyrazol-1-yl]-3-piperidin-1-ylmethylthiazolidine-2,4-dione]
activity at 10 µM ([1]; read-out: Mean growth %): 101% | activity at 10 µM ([1]; read-out: Range of growth %): 69.5 to 113%

COc1ccc(NC(=O)CN2C(=O)S/C(=C\C(=O)N3N=C(c4ccc5ccccc5c4)CC3c3ccc(OC)cc3)C2=O)cc1 (centres unmarked) [5d, N-(4-Methoxyphenyl)-2-(5-{2-[5-(4-methoxyphenyl)-3-naphthalen-2-yl-4,5-dihydropyrazol-1-yl]-2-oxoethylidene}-2,4-dioxothiazolidin-3-yl)-acetamide]
anticancer activity in words [1]: did not show any activity | activity at 10 µM ([1]; read-out: Mean growth %): 98% | activity at 10 µM ([1]; read-out: Range of growth %): 74.7 to 119%

CCN1CCN(CN2C(=O)SC(N3N=C(c4ccc5ccccc5c4)CC3c3ccc(Cl)cc3)C2=O)CC1 (centres unmarked) [3e, 5-[5-(4-Chlorophenyl)-3-naphthalen-2-yl-4,5-dihydropyrazol-1-yl]-3-(4-ethylpiperazin-1-ylmethyl)-thiazolidine-2,4-dione]
SI [2]: 0 | EC50 [2]: > 16.8 µM

O=C1NC(=O)C(N2N=C(c3ccc4ccccc4c3)CC2c2ccc(Cl)cc2)S1 (centres unmarked) [1b, 5-[5-(4-Chlorophenyl)-3-naphthalen-2-yl-4,5-dihydropyrazol-1-yl]-thiazolidine-2,4-dione]
anticancer activity in words [1]: did not show any activity | activity at 10 µM ([1]; read-out: Mean growth %): 105% | activity at 10 µM ([1]; read-out: Range of growth %): 74.9 to 170% | SI [2]: 0 | EC50 [2]: > 23.2 µM

Cc1ccc(NC(=O)CN2C(=O)SC(N3N=C(c4ccc5ccccc5c4)CC3c3ccc(Cl)cc3)C2=O)cc1 (centres unmarked) [2b, 2-{5-[5-(4-Chlorophenyl)-3-naphthalen-2-yl-4,5-dihydropyrazol-1-yl]-2,4-dioxothiazolidin-3-yl}-N-p-tolylacetamide]
SI [2]: 0 | EC50 [2]: > 351 µM

O=C1NC(=O)/C(=C/C(=O)N2N=C(c3ccc4ccccc4c3)CC2c2ccc(Cl)cc2)S1 (centres unmarked) [4f, 5-{2-[5-(4-Chlorophenyl)-3-naphthalen-2-yl-4,5-dihydropyrazol-1-yl]-2-oxoethylidene}-thiazolidine-2,4-dione]
GI50 [12]: 4.61 µM | GI50 [3]: 9.79 µM | TGI [3]: 79.83 µM | GI50 [4]: 4.66 µM | TGI [4]: 53.25 µM | GI50 ([5]; read-out: GI50 values range): 1.64 to 3.2 µM | TGI ([5]; 48 h): 7.38 µM | GI50 [6]: 4.08 µM | TGI [6]: 45.88 µM | TGI [7]: 31.99 µM | GI50 [7]: 4.09 µM | number of cell lines against which the compound was effective [1]: 18 cell lines | activity at 10 µM ([1]; read-out: Mean growth %): 51% | activity at 10 µM ([1]; read-out: Range of growth %): -5.27 to 109% | GI50 [8]: 4.38 µM | TGI [9]: 63.20 µM | GI50 [9]: 3.53 µM | TGI [13]: 8.26 µM | TGI [10]: 15.85 µM | TGI [14]: 7.41 µM | GI50 [11]: 3.52 µM | TGI [11]: 61.59 µM

oseltamivir carboxylate [Oseltamirvir-carboxylate]
EC50 [15, 23]: 19 µM | SI ([15]; […]): >1.9 | CC50 [16]: > 35.2 µM | activity of positive controls, in words [17]: active as expected | EC50 [18]: 0.11 µM | SI [18]: >326 | EC50 [19, 23]: 3.52 µM | SI ([19]; […]): >10 | EC50 [20, 23]: 3.06 µM | SI ([20]; […]): >11

COc1ccc(C2CC(c3ccc4ccccc4c3)=NN2C(=O)/C=C2\SC(=O)NC2=O)cc1 (centres unmarked) [4e, 5-{2-[5-(4-Methoxyphenyl)-3-naphthalen-2-yl-4,5-dihydropyrazol-1-yl]-2-oxoethylidene}-thiazolidine-2,4-dione]
anticancer activity in words [1]: did not show any activity | activity at 10 µM ([1]; read-out: Mean growth %): 99.7% | activity at 10 µM ([1]; read-out: Range of growth %): 78.7 to 132%

COc1ccc(C2CC(c3ccc4ccccc4c3)=NN2C2SC(=O)N(CC(=O)Nc3ccc(C)cc3)C2=O)cc1 (centres unmarked) [2a, 2-{5-[5-(4-Methoxyphenyl)-3-naphthalen-2-yl-4,5-dihydropyrazol-1-yl]-2,4-dioxothiazolidin-3-yl}-N-p-tolylacetamide]
anticancer activity in words [1]: did not show any activity | activity at 10 µM ([1]; read-out: Mean growth %): 99.2% | activity at 10 µM ([1]; read-out: Range of growth %): 76.6 to 114% | SI [18]: >16.3 | activity against other influenza strains, in words [21]: did not have significant activity | SI [2]: 0 | EC50 [2]: > 313 µM

COc1ccc(C2CC(c3ccc4ccccc4c3)=NN2C2SC(=O)N(CN3CCOCC3)C2=O)cc1 (centres unmarked) [3b, 5-[5-(4-Methoxyphenyl)-3-naphthalen-2-yl-4,5-dihydropyrazol-1-yl]-3-morpholin-4-ylmethylthiazolidine-2,4-dione]
activity at 10 µM ([1]; read-out: Mean growth %): 99.5% | activity at 10 µM ([1]; read-out: Range of growth %): 67.5 to 122%

NC(=O)c1ncn([C@@H]2O[C@H](CO)[C@@H](O)[C@H]2O)n1 [Ribavirin]
activity of positive controls, in words [17]: active as expected | CC50 [22]: > 348 µM

COc1ccc(C2CC(c3ccc4ccccc4c3)=NN2C2SC(=O)N(CN3CCN(Cc4ccccc4)CC3)C2=O)cc1 (centres unmarked) [3d, 3-(4-Benzylpiperazin-1-ylmethyl)-5-[5-(4-methoxyphenyl)-3-naphthalen-2-yl-4,5-dihydropyrazol-1-yl]-thiazolidine-2,4-dione]
activity at 10 µM ([1]; read-out: Mean growth %): 103% | activity at 10 µM ([1]; read-out: Range of growth %): 74.5 to 127%

COc1ccc(C2CC(c3ccc4ccccc4c3)=NN2C2SC(=O)NC2=O)cc1 (centres unmarked) [1a, 5-[5-(4-Methoxyphenyl)-3-naphthalen-2-yl-4,5-dihydropyrazol-1-yl]-thiazolidine-2,4-dione]
anticancer activity in words [1]: did not show any activity | activity at 10 µM ([1]; read-out: Mean growth %): 102% | activity at 10 µM ([1]; read-out: Range of growth %): 77.5 to 114% | SI [2]: 0 | EC50 [2]: > 23.5 µM
